Measured values taken from ChEMBL document CHEMBL3621182, “Adenosine analogs as inhibitors of tyrosyl-tRNA synthetase: Design, synthesis and antibacterial evaluation” (Bioorg Med Chem, 2015).
In brackets after ≈: the same amount, converted by molar mass.

Test system: not listed separately
Experiment: Inhibition of Staphylococcus aureus tyrosyl-tRNA synthetase expressed in Escherichia coli assessed as reduction in tRNA aminoacylation pre-incubated for 10 mins before addition of Escherichia coli MRE600 tRNA and L-tyrosine
Procedure, shortened: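 Tritiated tyrosine aminoacylation at 37°C. Mix (final): 100 mM Tris/Cl pH 7.9, 50 mM KCl, 16 mM MgCl2, 5 mM ATP, 3 mM DTT, 4 mg/ml E. coli MRE600 tRNA, 10 µM L-tyrosine including 0.3 µM L-[ring-3,5-3H]tyrosine. TyrRS (0.2 nM) preincubated 10 min at room temperature with a range of inhibitor concentrations. TCA precipitation onto filters, scintillation counting. Linear rates, under 50% tRNA acylation; IC50 at half activity.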

IC50 [µM]	Structure (SMILES)
8.4	CC1(C)O[C@@H]2[C@H](O1)[C@@H](COC(=O)Cc1ccc(Cl)cc1)O[C@H]2n1cnc2c(N)ncnc21
93	CCCCCCCC(=O)OC[C@H]1O[C@@H](n2cnc3c(N)ncnc32)[C@H](O)[C@@H]1O
5.6	CC1(C)O[C@@H]2[C@H](O1)[C@@H](COC(=O)Cc1ccc(Br)cc1)O[C@H]2n1cnc2c(N)ncnc21
3.7	CC1(C)O[C@@H]2[C@H](O1)[C@@H](COC(=O)Cc1cccc(Br)c1)O[C@H]2n1cnc2c(N)ncnc21
7.1	CC1(C)O[C@@H]2[C@H](O1)[C@@H](COC(=O)Cc1ccc(F)cc1)O[C@H]2n1cnc2c(N)ncnc21
11	Nc1ncnc2c1ncn2[C@@H]1O[C@H](COC(=O)c2cccc(F)c2)[C@@H](O)[C@H]1O
65	CCCC(=O)OC[C@H]1O[C@@H](n2cnc3c(N)ncnc32)[C@H](O)[C@@H]1O
44	Nc1ncnc2c1ncn2[C@@H]1O[C@H](COC(=O)Cc2ccccc2O)[C@@H](O)[C@H]1O
17	Cc1ccc(CC(=O)OC[C@H]2O[C@@H](n3cnc4c(N)ncnc43)[C@@H]3OC(C)(C)O[C@@H]32)cc1
> 100	CC1(C)O[C@@H]2[C@H](O1)[C@@H](COC(=O)Cc1ccc(Cl)c(Cl)c1)O[C@H]2n1cnc2c(N)ncnc21
6.3	CC1(C)O[C@@H]2[C@H](O1)[C@@H](COC(=O)Cc1cccc(Cl)c1)O[C@H]2n1cnc2c(N)ncnc21
7.7	Nc1ncnc2c1ncn2[C@@H]1O[C@H](COC(=O)Cc2ccc(F)cc2)[C@@H](O)[C@H]1O
47	Nc1ncnc2c1ncn2[C@@H]1O[C@H](COC(=O)Cc2ccccc2Cl)[C@@H](O)[C@H]1O
5.2	Nc1ncnc2c1ncn2[C@@H]1O[C@H](COC(=O)Cc2ccc(Br)cc2)[C@@H](O)[C@H]1O
39	Nc1ncnc2c1ncn2[C@@H]1O[C@H](COC(=O)c2ccccc2)[C@@H](O)[C@H]1O
97	Nc1ncnc2c1ncn2[C@@H]1O[C@H](COC(=O)Cc2ccc(Cl)c(Cl)c2)[C@@H](O)[C@H]1O
43	Nc1ncnc2c1ncn2[C@@H]1O[C@H](COC(=O)c2ccc(Cl)cc2)[C@@H](O)[C@H]1O
6	Nc1ncnc2c1ncn2[C@@H]1O[C@H](COC(=O)Cc2cccc(Cl)c2)[C@@H](O)[C@H]1O

Test system: Escherichia coli
Experiment: Antimicrobial activity against Escherichia coli ATCC 8739 by MTT assay
Assay type: functional
Procedure, shortened: (§1)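 Broth microdilution in LB medium with MTT read-out. Compound stock 1000 µg/ml in DMSO, diluted serially with sterile medium (50% v/v DMSO in PBS). Inoculum about 10^5 cfu/mL, incubated at 37°C. Then 3 mg/mL MTT in PBS added, 4-5 h at room temperature. Dye extracted with 10% SDS containing 5% isopropanol and HCl for 8-10 h. Absorbance at 570 nm gives MIC50.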

MIC50 [mg/L]	Structure (SMILES)
77.6 (≈ 251 µM)	CC(=O)OC[C@H]1O[C@@H](n2cnc3c(N)ncnc32)[C@H](O)[C@@H]1O
0.67 (≈ 2.02 µM)	O=C(O)c1cn(C2CC2)c2cc(N3CCNCC3)c(F)cc2c1=O [CIPROFLOXACIN]
15.2 (≈ 33.1 µM)	CC1(C)O[C@@H]2[C@H](O1)[C@@H](COC(=O)Cc1ccc(Cl)cc1)O[C@H]2n1cnc2c(N)ncnc21
> 100	CCCCCCCC(=O)OC[C@H]1O[C@@H](n2cnc3c(N)ncnc32)[C@H](O)[C@@H]1O
> 100	CC1(C)O[C@@H]2[C@H](O1)[C@@H](COC(=O)Cc1ccc(Br)cc1)O[C@H]2n1cnc2c(N)ncnc21
40.6 (≈ 80.5 µM)	CC1(C)O[C@@H]2[C@H](O1)[C@@H](COC(=O)Cc1cccc(Br)c1)O[C@H]2n1cnc2c(N)ncnc21
76.2 (≈ 172 µM)	CC1(C)O[C@@H]2[C@H](O1)[C@@H](COC(=O)Cc1ccc(F)cc1)O[C@H]2n1cnc2c(N)ncnc21
5.3 (≈ 13.6 µM)	Nc1ncnc2c1ncn2[C@@H]1O[C@H](COC(=O)c2cccc(F)c2)[C@@H](O)[C@H]1O
> 100	CCCC(=O)OC[C@H]1O[C@@H](n2cnc3c(N)ncnc32)[C@H](O)[C@@H]1O
15.9 (≈ 39.6 µM)	Nc1ncnc2c1ncn2[C@@H]1O[C@H](COC(=O)Cc2ccccc2O)[C@@H](O)[C@H]1O
27 (≈ 61.4 µM)	Cc1ccc(CC(=O)OC[C@H]2O[C@@H](n3cnc4c(N)ncnc43)[C@@H]3OC(C)(C)O[C@@H]32)cc1
34 (≈ 68.8 µM)	CC1(C)O[C@@H]2[C@H](O1)[C@@H](COC(=O)Cc1ccc(Cl)c(Cl)c1)O[C@H]2n1cnc2c(N)ncnc21
27.8 (≈ 60.4 µM)	CC1(C)O[C@@H]2[C@H](O1)[C@@H](COC(=O)Cc1cccc(Cl)c1)O[C@H]2n1cnc2c(N)ncnc21
> 100	Nc1ncnc2c1ncn2[C@@H]1O[C@H](COC(=O)Cc2ccc(F)cc2)[C@@H](O)[C@H]1O
7.4 (≈ 17.6 µM)	Nc1ncnc2c1ncn2[C@@H]1O[C@H](COC(=O)Cc2ccccc2Cl)[C@@H](O)[C@H]1O
88.9 (≈ 191 µM)	Nc1ncnc2c1ncn2[C@@H]1O[C@H](COC(=O)Cc2ccc(Br)cc2)[C@@H](O)[C@H]1O
33.7 (≈ 90.7 µM)	Nc1ncnc2c1ncn2[C@@H]1O[C@H](COC(=O)c2ccccc2)[C@@H](O)[C@H]1O
19.4 (≈ 42.7 µM)	Nc1ncnc2c1ncn2[C@@H]1O[C@H](COC(=O)Cc2ccc(Cl)c(Cl)c2)[C@@H](O)[C@H]1O
28.1 (≈ 69.2 µM)	Nc1ncnc2c1ncn2[C@@H]1O[C@H](COC(=O)c2ccc(Cl)cc2)[C@@H](O)[C@H]1O
20.2 (≈ 48.1 µM)	Nc1ncnc2c1ncn2[C@@H]1O[C@H](COC(=O)Cc2cccc(Cl)c2)[C@@H](O)[C@H]1O

Test system: Staphylococcus aureus
Experiment: Antimicrobial activity against Staphylococcus aureus ATCC 6538 by MTT assay
Assay type: functional
Procedure, shortened: as §1

MIC50 [mg/L]	Structure (SMILES)
> 100	CC(=O)OC[C@H]1O[C@@H](n2cnc3c(N)ncnc32)[C@H](O)[C@@H]1O
0.54	CC1(C)S[C@@H]2[C@H](NC(=O)Cc3ccccc3)C(=O)N2[C@H]1C(=O)O [PENICILLIN G SODIUM]
7.2 (≈ 15.7 µM)	CC1(C)O[C@@H]2[C@H](O1)[C@@H](COC(=O)Cc1ccc(Cl)cc1)O[C@H]2n1cnc2c(N)ncnc21
> 100	CCCCCCCC(=O)OC[C@H]1O[C@@H](n2cnc3c(N)ncnc32)[C@H](O)[C@@H]1O
> 100	CC1(C)O[C@@H]2[C@H](O1)[C@@H](COC(=O)Cc1ccc(Br)cc1)O[C@H]2n1cnc2c(N)ncnc21
38.3 (≈ 75.9 µM)	CC1(C)O[C@@H]2[C@H](O1)[C@@H](COC(=O)Cc1cccc(Br)c1)O[C@H]2n1cnc2c(N)ncnc21
> 100	CC1(C)O[C@@H]2[C@H](O1)[C@@H](COC(=O)Cc1ccc(F)cc1)O[C@H]2n1cnc2c(N)ncnc21
20.4 (≈ 52.4 µM)	Nc1ncnc2c1ncn2[C@@H]1O[C@H](COC(=O)c2cccc(F)c2)[C@@H](O)[C@H]1O
> 100	CCCC(=O)OC[C@H]1O[C@@H](n2cnc3c(N)ncnc32)[C@H](O)[C@@H]1O
37.8 (≈ 94.2 µM)	Nc1ncnc2c1ncn2[C@@H]1O[C@H](COC(=O)Cc2ccccc2O)[C@@H](O)[C@H]1O
> 100	Cc1ccc(CC(=O)OC[C@H]2O[C@@H](n3cnc4c(N)ncnc43)[C@@H]3OC(C)(C)O[C@@H]32)cc1
40.2 (≈ 81.3 µM)	CC1(C)O[C@@H]2[C@H](O1)[C@@H](COC(=O)Cc1ccc(Cl)c(Cl)c1)O[C@H]2n1cnc2c(N)ncnc21
44.9 (≈ 97.6 µM)	CC1(C)O[C@@H]2[C@H](O1)[C@@H](COC(=O)Cc1cccc(Cl)c1)O[C@H]2n1cnc2c(N)ncnc21
> 100	Nc1ncnc2c1ncn2[C@@H]1O[C@H](COC(=O)Cc2ccc(F)cc2)[C@@H](O)[C@H]1O
> 100	Nc1ncnc2c1ncn2[C@@H]1O[C@H](COC(=O)Cc2ccccc2Cl)[C@@H](O)[C@H]1O
42.2 (≈ 90.9 µM)	Nc1ncnc2c1ncn2[C@@H]1O[C@H](COC(=O)Cc2ccc(Br)cc2)[C@@H](O)[C@H]1O
67.4 (≈ 181 µM)	Nc1ncnc2c1ncn2[C@@H]1O[C@H](COC(=O)c2ccccc2)[C@@H](O)[C@H]1O
48.5 (≈ 107 µM)	Nc1ncnc2c1ncn2[C@@H]1O[C@H](COC(=O)Cc2ccc(Cl)c(Cl)c2)[C@@H](O)[C@H]1O
> 100	Nc1ncnc2c1ncn2[C@@H]1O[C@H](COC(=O)c2ccc(Cl)cc2)[C@@H](O)[C@H]1O
49.2 (≈ 117 µM)	Nc1ncnc2c1ncn2[C@@H]1O[C@H](COC(=O)Cc2cccc(Cl)c2)[C@@H](O)[C@H]1O

Test system: Pseudomonas aeruginosa
Experiment: Antimicrobial activity against Pseudomonas aeruginosa ATCC 9027 by MTT assay
Assay type: functional
Procedure, shortened: as §1

MIC50 [mg/L]	Structure (SMILES)
58.2 (≈ 188 µM)	CC(=O)OC[C@H]1O[C@@H](n2cnc3c(N)ncnc32)[C@H](O)[C@@H]1O
0.1 (≈ 0.302 µM)	O=C(O)c1cn(C2CC2)c2cc(N3CCNCC3)c(F)cc2c1=O [CIPROFLOXACIN]
30.6 (≈ 66.5 µM)	CC1(C)O[C@@H]2[C@H](O1)[C@@H](COC(=O)Cc1ccc(Cl)cc1)O[C@H]2n1cnc2c(N)ncnc21
> 100	CCCCCCCC(=O)OC[C@H]1O[C@@H](n2cnc3c(N)ncnc32)[C@H](O)[C@@H]1O
21.2 (≈ 42 µM)	CC1(C)O[C@@H]2[C@H](O1)[C@@H](COC(=O)Cc1ccc(Br)cc1)O[C@H]2n1cnc2c(N)ncnc21
18.8 (≈ 37.3 µM)	CC1(C)O[C@@H]2[C@H](O1)[C@@H](COC(=O)Cc1cccc(Br)c1)O[C@H]2n1cnc2c(N)ncnc21
24.8 (≈ 55.9 µM)	CC1(C)O[C@@H]2[C@H](O1)[C@@H](COC(=O)Cc1ccc(F)cc1)O[C@H]2n1cnc2c(N)ncnc21
3.5 (≈ 8.99 µM)	Nc1ncnc2c1ncn2[C@@H]1O[C@H](COC(=O)c2cccc(F)c2)[C@@H](O)[C@H]1O
87.3 (≈ 259 µM)	CCCC(=O)OC[C@H]1O[C@@H](n2cnc3c(N)ncnc32)[C@H](O)[C@@H]1O
26 (≈ 64.8 µM)	Nc1ncnc2c1ncn2[C@@H]1O[C@H](COC(=O)Cc2ccccc2O)[C@@H](O)[C@H]1O
14.1 (≈ 32.1 µM)	Cc1ccc(CC(=O)OC[C@H]2O[C@@H](n3cnc4c(N)ncnc43)[C@@H]3OC(C)(C)O[C@@H]32)cc1
19.3 (≈ 39 µM)	CC1(C)O[C@@H]2[C@H](O1)[C@@H](COC(=O)Cc1ccc(Cl)c(Cl)c1)O[C@H]2n1cnc2c(N)ncnc21
22 (≈ 47.8 µM)	CC1(C)O[C@@H]2[C@H](O1)[C@@H](COC(=O)Cc1cccc(Cl)c1)O[C@H]2n1cnc2c(N)ncnc21
26.1 (≈ 64.7 µM)	Nc1ncnc2c1ncn2[C@@H]1O[C@H](COC(=O)Cc2ccc(F)cc2)[C@@H](O)[C@H]1O
26.7 (≈ 63.6 µM)	Nc1ncnc2c1ncn2[C@@H]1O[C@H](COC(=O)Cc2ccccc2Cl)[C@@H](O)[C@H]1O
19.3 (≈ 41.6 µM)	Nc1ncnc2c1ncn2[C@@H]1O[C@H](COC(=O)Cc2ccc(Br)cc2)[C@@H](O)[C@H]1O
21.9 (≈ 59 µM)	Nc1ncnc2c1ncn2[C@@H]1O[C@H](COC(=O)c2ccccc2)[C@@H](O)[C@H]1O
21.4 (≈ 47.1 µM)	Nc1ncnc2c1ncn2[C@@H]1O[C@H](COC(=O)Cc2ccc(Cl)c(Cl)c2)[C@@H](O)[C@H]1O
19.3 (≈ 47.6 µM)	Nc1ncnc2c1ncn2[C@@H]1O[C@H](COC(=O)c2ccc(Cl)cc2)[C@@H](O)[C@H]1O
35.1 (≈ 83.6 µM)	Nc1ncnc2c1ncn2[C@@H]1O[C@H](COC(=O)Cc2cccc(Cl)c2)[C@@H](O)[C@H]1O
